The values that follow come from ChEMBL document CHEMBL1138080, “Design and synthesis of novel 2-amino-5-hydroxyindole derivatives that inhibit human 5-lipoxygenase” (J Med Chem, 2006).

Assay [1] has as its target T1, Polyunsaturated fatty acid 5-lipoxygenase (Homo sapiens) (UniProt P09917).
T1 sequence (whole entry): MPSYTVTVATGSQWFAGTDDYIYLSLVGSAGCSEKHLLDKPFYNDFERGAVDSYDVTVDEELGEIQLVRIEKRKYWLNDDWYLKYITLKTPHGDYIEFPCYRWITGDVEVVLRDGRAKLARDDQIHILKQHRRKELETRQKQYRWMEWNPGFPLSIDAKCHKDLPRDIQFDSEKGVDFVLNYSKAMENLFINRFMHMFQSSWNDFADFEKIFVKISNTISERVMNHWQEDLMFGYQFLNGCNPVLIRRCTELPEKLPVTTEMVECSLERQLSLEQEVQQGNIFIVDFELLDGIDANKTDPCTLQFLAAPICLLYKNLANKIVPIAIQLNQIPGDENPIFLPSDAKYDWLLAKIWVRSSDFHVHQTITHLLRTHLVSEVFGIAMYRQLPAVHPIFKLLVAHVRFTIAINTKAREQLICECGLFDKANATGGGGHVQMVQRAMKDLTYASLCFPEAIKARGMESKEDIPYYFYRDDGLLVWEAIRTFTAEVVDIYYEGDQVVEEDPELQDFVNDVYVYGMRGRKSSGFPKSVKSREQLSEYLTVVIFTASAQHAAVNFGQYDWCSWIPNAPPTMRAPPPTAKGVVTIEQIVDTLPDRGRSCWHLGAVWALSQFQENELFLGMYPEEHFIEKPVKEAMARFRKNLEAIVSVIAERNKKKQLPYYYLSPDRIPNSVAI
In words: Inhibition of 5-LOX at 10 uM. In outline:
(§1)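 5-LO was human recombinant, expressed in E. coli JM 109 (pT3-5LO). Lysis, ammonium sulfate precipitation and a 100000g spin gave the S100 supernatant used as enzyme source. The assay contained 1 mM ATP and test compound or DMSO vehicle, and the enzyme was incubated with 20 µM arachidonic acid.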

Assay [2] concerns the target T1, Polyunsaturated fatty acid 5-lipoxygenase (Homo sapiens). In words: Inhibition of 5-LOX in A-23187-stimulated […] at 10 uM. The method, boiled down: (§2)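 Freshly isolated human PMNL (10^7 in 1 mL PBS with 1 mg/mL glucose and 1 mM CaCl2) were preincubated with compound at 37 °C. They were then stimulated with 2.5 µM ionophore A23187 for 10 min at 37 °C and stopped with methanol, with prostaglandin B1 added as standard.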

For assay [3], the target named is T2, Polyunsaturated fatty acid 5-lipoxygenase (Homo sapiens, UniProt P09917).
T2 sequence (P09917 whole entry): T1 sequence (whole entry)
The assay is described as follows: Inhibition of 5-LOX. The method, boiled down:
as §1

In assay [4] the target is T2, Polyunsaturated fatty acid 5-lipoxygenase. In words: Inhibition of 5-LOX in A23187 and arachidonic acid-stimulated […]. The method, boiled down: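 Human PMNL (10^7/mL in PBS with glucose and 1 mM CaCl2) were preincubated with compound at 37 °C. They were then challenged with 2.5 µM A23187 plus 20 µM exogenous arachidonic acid for 10 min at 37 °C. The reaction was stopped with methanol and 5-LO products were quantified against a prostaglandin B1 standard.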

Assay [5] shares this target. The assay is described as follows: Inhibition of 5-LOX in A-23187-stimulated PNML. The method, boiled down: as §2

With `CCOC(=O)c1c(Nc2cccnc2)[nH]c2ccc(O)cc12`, the inhibition was 24% in assay [1] and 19% in assay [2].
In assay [2], `CCOC(=O)c1c(N2CCN(C)CC2)[nH]c2ccc(O)cc12` had an inhibition of 0%.
Still for that read-out and setting: as for `CC(=O)c1c(N)[nH]c2ccc(O)cc12`, the figure is 0%.
Regarding `CCOC(=O)c1c(N2CCN(c3ccc(F)cc3)CC2)[nH]c2ccc(O)cc12`, the inhibition was 81% in assay [1] and 22% in assay [2].
As to `CCOC(=O)c1c(NC(C)c2ccccc2)[nH]c2ccc(O)cc12` (stereo not given), the figures for the inhibition in assay [1] and in assay [2] were 72% and 94%, respectively. Also, the IC50 in assay [3] worked out at 3 µM; in assay [4], 4.6 µM; in assay [5], 1.2 µM.
Taken in the same sequence, the figures for `CCOC(=O)c1c(NC(C)c2ccccc2)[nH]c2ccccc12` (stereo not given) were 51%, 53%, 9.8 µM, 5.9 µM and 9.7 µM.
Consider `CCOC(=O)c1c(Nc2ccc(C)cc2)[nH]c2ccc(O)cc12`, for which the inhibition in assay [1] was determined as 77%; in assay [2], 76%. Moreover, the IC50 in assay [3] was 5 µM; in assay [5], 5.2 µM.
For the molecule `CCOC(=O)c1c(N2CCCC2)[nH]c2ccc(O)cc12`, the inhibition in assay [2] worked out at 0%.
`Nc1[nH]c2ccc(O)cc2c1C(=O)c1ccccc1` displayed an inhibition in assay [2] of 0%.
In the case of `CCOC(=O)c1c(N2CCN(Cc3ccccc3)CC2)[nH]c2ccc(O)cc12`, the figures for the inhibition in assay [1] and in assay [2] were 61% and 15%, respectively.
As for `CC(=O)N(O)C/C=C/c1cccc(Oc2ccccc2)c1`, the inhibition in assay [1] came to 86%; in assay [2], 93%.
With `COC(=O)c1c(NC(C)c2ccccc2)[nH]c2ccc(O)cc12` (racemic), the inhibition was 94% in assay [1] and 77% in assay [2].
In turn, `CCOC(=O)c1c(N2CCOCC2)[nH]c2ccc(O)cc12` showed an inhibition in assay [2] of 0%.
As for `CCOC(=O)c1c(N2CCN(c3ccccc3)CC2)[nH]c2ccc(O)cc12`, the inhibition is 79% in assay [1] and 22% in assay [2]. The IC50 is 3.1 µM in assay [3] and above 20 µM in assay [5].
For `N#Cc1c(N)[nH]c2ccc(O)cc12`, the inhibition in assay [2] was 0%.
Still for that read-out and setting: as for `CCOC(=O)c1c(N2CCCCC2)[nH]c2ccc(O)cc12`, the figure is 0%.
Take `COC(=O)c1c(NC(C)c2ccccc2)[nH]c2ccccc12` (stereo not given): the inhibition in assay [1] worked out at 42%; in assay [2], 48%.
As for `CCOC(=O)c1c(Nc2ccccc2)[nH]c2ccc(O)cc12`, the inhibition in assay [1] came to 80%; in assay [2], 65%. For the same molecule, the IC50 turned out to be 2.3 µM in assay [3] and 7.3 µM in assay [5].
Taken in the same sequence, the figures for `C=CCN(CC=C)c1[nH]c2ccc(O)cc2c1C(=O)OCC` were 65%, 71%, 7.1 µM and 7.2 µM.
As to `CCOC(=O)c1c(N(C)C)[nH]c2ccc(O)cc12`, the inhibition in assay [2] was found to be 0%.
Consider `CCOC(=O)c1c(Nc2cccc(Cl)c2)[nH]c2ccc(O)cc12`, for which the IC50 in assay [3] turned out to be 0.3 µM; in assay [5], 2.4 µM.
Turning to `CC(Nc1[nH]c2ccc(O)cc2c1C#N)c1ccccc1` (stereo not given), the inhibition was 62% in assay [1] and 85% in assay [2]. The IC50 in assay [3] was 10 µM; in assay [4], 4.1 µM; in assay [5], 2.8 µM.
On to `CCOC(=O)c1c(N2CCN(c3ccccc3)CC2)n(C)c2ccc(OC)cc12`, for which the inhibition in assay [1] came out at 36%; in assay [2] it was 14%.
As for `CCOC(=O)c1c(N2CCN(c3ccc(Cl)cc3)CC2)[nH]c2ccc(O)cc12`, the inhibition in assay [1] is 69%; in assay [2] it was 84%. The IC50 in assay [3] worked out at 2.3 µM; in assay [4], 5.8 µM; in assay [5], 5 µM.
